# Compound activity deposited in PubChem by several laboratories.
# In the library only some 4.3% were active in any assay of this set; here they are far more common.
# TAAR1 antag = antagonists of human TAAR1; CHO RD-HGA16 TAAR1, Fluo-8 calcium fluorescence, antagonist; inhibition, % at 3 µM; hit rate 1.5% among 360,000;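 active = inhibition above a per-plate cutoff, the mean inhibition of test compounds on that plate plus 3 SD, cut at about 49% in these data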;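 also: 0% = DMSO plus EC80 beta-PEA response and 100% = DMSO alone without agonist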
# Target sequence (Q96RJ0 whole entry, looked up): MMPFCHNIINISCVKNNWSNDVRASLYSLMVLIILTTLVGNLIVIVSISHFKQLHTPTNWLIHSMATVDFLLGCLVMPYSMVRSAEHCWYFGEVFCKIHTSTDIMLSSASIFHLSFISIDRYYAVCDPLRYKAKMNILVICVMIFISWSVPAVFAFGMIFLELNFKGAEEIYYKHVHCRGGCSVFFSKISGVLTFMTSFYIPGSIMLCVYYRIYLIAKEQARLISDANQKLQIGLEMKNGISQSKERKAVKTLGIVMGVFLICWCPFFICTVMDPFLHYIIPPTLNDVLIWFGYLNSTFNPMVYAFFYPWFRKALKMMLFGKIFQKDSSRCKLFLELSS
#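 System: RD-HGA16 CHO cells with stable hTAAR1 and Gα16 | Probe or stimulus: EC80 β-phenethylamine stimulus | Dosing: 3 µM, single point | Times: Dye loading 75 min at 37 °C, then 30 min room temperature | Measured by: Fluo-8 calcium-sensitive fluorescence | Read-out basis: % inhibition of agonist calcium response | Replicates: n of 1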
# m5-HT2A agonist = mouse HTR2A agonism via beta-arrestin recruitment; P35363; activation, % at 7.6 µM; hit rate 0.66% among 360,000; CHO-K1 mHTR2A beta-arrestin complementation, luminescence; percent of 30 µM serotonin response;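 active = activation above a run cutoff, the mean activation of all tested compounds plus 3 SD, cut at about 14% in these data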;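 also: 0% = plate median of compound wells and 100% = 30 µM serotonin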
# Beta2AR agonist = activates human beta-2 adrenergic receptor causing internalization. response, % (no concentration beside the values). AID 504454. hit rate 0.43% among 340,000. P07550. Am2.2-beta2AR cells, FAP receptor internalization, flow cytometry;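 active = response above a set limit, near 3 SD of response in nonfluorescent compounds, cut at about 42% in these data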
# MC4R antag cAMP = antagonists of human melanocortin 4 receptor (MC4R) | P32245 | hit rate 0.48% among 360,000 | AID 540295 | inhibition, % at 6.5 µM | MC4R-expressing cells, MTII-stimulated cAMP, LANCE TR-FRET;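 active = inhibition above its plate's cutoff, the mean of tested wells on that plate plus 3 SD, cut at about 29% in these data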;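 also: 0% = Melanotan II alone and 100% = Melanotan II plus saturating MCL0020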
# Target sequence (P32245 whole entry, looked up): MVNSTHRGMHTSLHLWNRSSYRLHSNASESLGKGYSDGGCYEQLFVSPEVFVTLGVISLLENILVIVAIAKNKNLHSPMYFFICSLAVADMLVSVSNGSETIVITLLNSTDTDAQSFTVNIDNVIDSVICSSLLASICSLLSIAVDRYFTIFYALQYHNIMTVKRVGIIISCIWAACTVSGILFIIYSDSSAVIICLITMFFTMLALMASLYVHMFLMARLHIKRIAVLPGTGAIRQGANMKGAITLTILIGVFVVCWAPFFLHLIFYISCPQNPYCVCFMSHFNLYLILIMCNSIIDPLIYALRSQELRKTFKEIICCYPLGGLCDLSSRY
#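 System: U2OS-MC4R stable cell line; Technique: Eu-cAMP/anti-cAMP TR-FRET, emission 671 nm; Repeats: single well per compound; Also added: Melanotan II; Dosing: one concentration, 6.5 µM nominal; Schedule: 30-min compound, 1-h challenge, 1-h detection, room temperature.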
# TAAR1 ag = agonists of human TAAR1; Q96RJ0; CHO RD-HGA16 TAAR1, Fluo-8 calcium fluorescence; vehicle wells 0%, saturating PEA agonist 100%; activation, % at 3 µM; hit rate 0.99% among 360,000; AID 624467;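 active = activation above the mean activation of all test compounds in the run plus 3 SD, cut at about 38% in these data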
#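 Repeats: no replicates (n 1) | Material: CHO-derived RD-HGA16 cells with stable Gα16 and human TAAR1 | Technique: Kinetic Fluo-8 calcium fluorescence | Schedule: 17-24 h seeding, 75 min 37 °C dye, 30 min RT | Evaluation: % activation from peak over basal fluorescence ratio, DMSO-to-PEA scaled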
# MC4R ag barr = activates human MC4R beta-arrestin recruitment; P32245; U2OS MC4R beta-arrestin complementation, luminescence; percent of melanotan II response, DMSO zero; activation, % at 8.9 µM; hit rate 0.98% among 360,000;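 active = activation above a per-plate cutoff, the mean activation of sample wells on that plate plus 3 SD, cut at about 8% in these data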
# TAAR1 nonsel count = counter-screen for TAAR1 antagonists: nonselective antagonists. counterscreen cell line, calcium fluorescence, antagonist mode. hit rate 77% among 2,400. shares compounds with TAAR1 antag. inhibition, % at 3 µM; in the data active = inhibition above about 22%;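 also: CHO-Ga16 host cells stimulated with ATP at an EC80 level; 0% = agonist EC80 plus vehicle and 100% = vehicle without agonist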
# TAAR1 antag conf = human TAAR1 antagonism, confirmed | shares compounds with TAAR1 antag | TAAR1-expressing cells, fluorescence antagonist read-out | inhibition, % at 3 µM | hit rate 40% among 2,400 | AID 651785; in the data active = inhibition above about 49%;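 also: CHO-Ga16 host cells challenged with agonist PEA near its EC80; 0% = agonist at EC80 plus vehicle and 100% = vehicle with no agonist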
# Ga16 ag counter = nonselective Ga16 agonism, counter-screen. shares compounds with TAAR1 antag. Ga16-expressing cells, calcium fluorescence, agonist counterscreen. activation, % at 3 µM. hit rate 18% among 2,400. AID 651953; in the data active = activation above about 12%;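 also: 0% = vehicle wells and 100% = saturating stimulus response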
# TAAR1 ag counter = activates human TAAR1 in antagonist counter-screen; hTAAR1 cell line, fluorescence activation, agonist mode; hit rate 2% among 2,400; activation, % at 3 µM; shares compounds with TAAR1 antag; AID 651955; in the data active = activation above about 37%;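 also: CHO cells stably expressing TAAR1 with calcium dye readout; 0% = DMSO vehicle and 100% = full agonist response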
# An asterisk follows results filed as active; / = no result shown.
SMILES,TAAR1 antag,m5-HT2A agonist,Beta2AR agonist,MC4R antag cAMP,TAAR1 ag,MC4R ag barr,TAAR1 nonsel count,TAAR1 antag conf,Ga16 ag counter,TAAR1 ag counter
Cc1cc(C)nc(NC(=NCCc2c[nH]c3ccccc23)NC(=O)c2ccco2)n1,68*,-2,8,22,13,5,28*,53*,7,6
Cc1ccc(N=C2NC(=O)S/C2=C\c2ccco2)cc1,-9,-6,3,2,8,1,/,/,/,/
COc1ccc(N(CC(=O)NCc2ccc3c(c2)OCO3)C(=O)c2csnn2)cc1,-2,0,-6,3,2,-1,/,/,/,/
CC1(C)N=C(SCC(=O)Nc2ccccc2)C(c2ccc(Cl)cc2)=N1,54*,8,-12,6,8,0,20,22,7,2
Cc1ccc(N2C(=O)c3cccc4c(C(=O)O)ccc(c34)C2=O)cc1,6,/,/,/,2,/,/,/,/,/
Cc1cc(S(=O)(=O)N2CCOCC2)ccc1NC(=O)c1ccc(F)cc1,14,0,-11,-2,1,0,/,/,/,/
O=C(c1cc(-c2cccnc2)nc2ccc(Br)cc12)N1CCN(c2ncccn2)CC1,51*,8,13,7,20,0,34*,57*,10,12
COc1ccc(-c2sc(Nc3ccccc3)n[n+]2-c2ccc(F)cc2)cc1Br,0,1,-1,2,11,-2,/,/,/,/
C[C@@H]1COc2cccc(N3CCCC3)c2S(=O)(=O)N1,20,/,/,/,0,/,/,/,/,/
CCOC(=O)c1nn(-c2ccccc2F)c(-c2ccccc2)c1C(=O)c1ccccc1,56*,-4,9,4,5,-3,10,33,9,11
COc1cccc(/C=N/NC(=O)c2cc(C34CC5CC(CC(C5)C3)C4)[nH]n2)c1,57*,-4,6,14,9,1,23*,36,8,18
O=C(NCc1ccccc1)C(c1ccccc1)N(Cc1ccc2c(c1)OCO2)C(=O)Cc1cccs1 (configuration not stated),80*,-5,6,11,10,-1,40*,59*,12*,8
COc1ccc(N2CCN(C(=O)c3cc4c(s3)-c3ccccc3S(=O)(=O)C4)CC2)cc1,52*,10,21,20,13,1,30*,42,7,9
Cc1nc(-c2cccc(NC(=O)c3ccc(-n4cccn4)cc3)c2)cs1,63*,3,16,9,28,1,22*,47,11,8
Cc1ccc(NC(=O)c2nc[nH]c2C(=O)N2CCN(C(=O)OC(C)(C)C)CC2)cc1,11,4,-5,4,9,2,/,/,/,/
CC(OC(=O)c1cnccn1)C(=O)Nc1nc(-c2cccc([N+](=O)[O-])c2)cs1 (configuration not stated),52*,5,1,1,17,0,24*,27,7,4
CCN=C1NC(c2ccccc2C(F)(F)F)C(C(=O)OC)=C(C)N1C (configuration not stated),0,/,/,/,0,/,/,/,/,/
COc1cccc(CN(C)C(=O)[C@H]2O[C@@H](n3cnc4c(=O)[nH]c(N)nc43)[C@H](O)[C@@H]2O)c1,1,/,/,/,0,/,/,/,/,/
CCn1cc(C(=O)NCC2CCCO2)c(=O)c2cc(S(=O)(=O)N(C)C3CCCCC3)ccc21 (configuration not stated),52*,-2,-3,9,10,0,20,38,6,5
O=S(=O)(NCc1ccccc1)c1ccc(-c2cnc(C3CC3)o2)cc1,2,1,-7,-1,-1,2,/,/,/,/
CC(C)c1ccc(NC(=O)C2Cc3c(-c4ccccc4Oc4ccccc4)ccnc3O2)cc1 (configuration not stated),11,-2,/,4,0,-2,/,/,/,/
NS(=O)(=O)c1ccc2nc(NC(=O)Nc3ccc(F)cc3)sc2c1,8,-5,9,12,17,-2,/,/,/,/
CCCc1cc(=O)[nH]c(SCc2cc(=O)oc3cc(C)c(C(C)C)cc23)n1,103*,-2,12,3,-3,-1,16,1,3,5
CC(C)(C)c1nnc(N/N=C/c2ccccc2O)n(N)c1=O,59*,-3,3,-2,25,-2,42*,64*,19*,17
COc1ccccc1N(CC(=O)NCCSCc1ccc(C)cc1)S(=O)(=O)c1ccccc1,84*,-8,14,5,1,3,27*,51*,4,1
COC(=O)[C@]12C[C@H](CC(=O)NCc3cccc4ccccc34)C(=O)N(CCc3ccc(OC)c(OC)c3)C1=C[C@H](C(C)(C)C)O[C@@H]2C,-14,/,/,/,3,/,/,/,/,/
Cc1ccc(N(Cc2cc3ccc(C)cc3[nH]c2=O)C(=O)c2ccco2)c(C)c1,104*,2,-6,1,0,0,12,-1,3,5
CC(=O)Nc1ccc(S(=O)(=O)N(C)CC(=O)Nc2ccccc2N2CCCC2)cc1,55*,-2,12,-5,17,-2,30*,39,10,9
CCC1CN(C(=O)N2CCC(C(=O)NCCc3ccc(OC)cc3OC)CC2)c2ccccc2O1 (configuration not stated),56*,3,1,-2,13,0,35*,54*,10,14
CCCCc1nc(NCCNC(=O)c2ccccc2)c(C#N)c2c1CSC(C)(C)C2,68*,-2,11,27,15,1,30*,52*,7,6
